A selection: hits, their analogues and other compounds. The true share with any hit is near 2.3%.
TRPC4 inh – blocks the mouse TRPC4 cation channel. Q9QUQ5. HEK293 TRPC4beta/mu-opioid, DAMGO-evoked Fluo4 calcium flux; stronger effect = lower value. B-score at 10 µM. actives 0.39% (n = 300,000). AID 2247;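 active = B-score over 3 SD under the library average, no early fluorescence shift, positive overall ratio signal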
Target sequence (Q9QUQ5 whole entry, looked up): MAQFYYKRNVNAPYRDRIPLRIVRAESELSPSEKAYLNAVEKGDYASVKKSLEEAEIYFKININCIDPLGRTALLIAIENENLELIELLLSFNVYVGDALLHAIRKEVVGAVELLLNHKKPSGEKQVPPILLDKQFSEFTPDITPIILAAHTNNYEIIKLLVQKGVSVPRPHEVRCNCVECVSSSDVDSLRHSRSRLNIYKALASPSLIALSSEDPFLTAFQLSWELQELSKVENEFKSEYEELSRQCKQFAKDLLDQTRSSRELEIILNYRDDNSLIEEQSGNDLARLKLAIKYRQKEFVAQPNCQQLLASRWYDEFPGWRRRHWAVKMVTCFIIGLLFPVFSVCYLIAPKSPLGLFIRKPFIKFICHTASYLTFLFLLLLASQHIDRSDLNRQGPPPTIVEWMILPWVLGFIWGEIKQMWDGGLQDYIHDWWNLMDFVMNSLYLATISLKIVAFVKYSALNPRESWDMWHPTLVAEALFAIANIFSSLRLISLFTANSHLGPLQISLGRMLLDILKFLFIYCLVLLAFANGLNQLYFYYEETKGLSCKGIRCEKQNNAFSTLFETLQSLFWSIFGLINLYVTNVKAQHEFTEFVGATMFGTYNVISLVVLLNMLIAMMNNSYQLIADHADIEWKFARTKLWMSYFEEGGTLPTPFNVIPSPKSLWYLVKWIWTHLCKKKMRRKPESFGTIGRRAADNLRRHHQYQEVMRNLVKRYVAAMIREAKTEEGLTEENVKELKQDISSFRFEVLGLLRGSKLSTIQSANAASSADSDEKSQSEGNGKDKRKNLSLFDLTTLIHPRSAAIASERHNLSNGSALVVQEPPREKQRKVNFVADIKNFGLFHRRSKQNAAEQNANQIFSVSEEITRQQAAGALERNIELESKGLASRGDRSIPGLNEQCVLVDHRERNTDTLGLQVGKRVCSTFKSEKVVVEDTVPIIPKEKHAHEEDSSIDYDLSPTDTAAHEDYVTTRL
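Material: HEK293 cells with stable TRPC4beta plus mu-opioid receptor expression / Probe or stimulus: DAMGO in two steps, submaximal then maximal / Compound: single concentration per test compound / Technique: kinetic Fluo4 fluorescence imaging of calcium influx / Read-out: per-well B score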
TRPC6 act – mouse TRPC6 channel activation; B-score at 10 µM; AID 2550; HEK293-TRPC6 membrane potential dye fluorescence; stronger effect = higher value; actives 0.13% (n = 310,000);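 active = B-score of the integrated fluorescence ratio above library mean plus 3 SD, and starting fluorescence ratio within library mean plus 5 SD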;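 also: higher score means more depolarization so channel activation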
TRPC4 PAM – TRPC4 (mouse) allosteric potentiation | HEK293 TRPC4beta/mu-opioid, DAMGO EC20, Fluo-4 Ca2+ flux; stronger effect = higher value | B-score at 10 µM | actives 0.42% (n = 310,000);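 active = B-score of calcium response area above 5 SD of library B-scores, with initial fluorescence ratio within 5 SD of library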;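 also: B-score of integrated fluorescence ratio over time as area under calcium response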
TRPC4 act – opens the mouse TRPC4 cation channel; B-score at 10 µM; actives 0.49% (n = 310,000); Q9QUQ5; HEK293 TRPC4beta/mu-opioid, Fluo4 calcium fluorescence; stronger effect = higher value; AID 2237;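 active = B-score above 5 SD of library B-scores, and initial fluorescence ratio not above library mean plus 5 SD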;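 also: positive B-score marks a calcium rise read as TRPC4 activation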
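system = HEK293 cells stably co-expressing mouse TRPC4beta and mu-opioid receptor | schedule = Fluo4 dye loading 45 min at room temperature, 110 s recording | measure = B-scored integrated calcium fluorescence ratio | signal = Fluo4 calcium-sensitive dye fluorescence, kinetic, 1 Hz baseline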
TRPC6 inhibitor – mouse TRPC6 channel inhibition | Q61143 | HEK293-TRPC6, membrane potential dye, ACh-evoked depolarization; stronger effect = lower value | B-score at 10 µM | actives 1.1% (n = 310,000) | AID 2553;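 active = B-score under library mean minus 3 SD, initial fluorescence not abnormally high, positive integrated signal ratio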;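 also: B-score derived from integrated fluorescence ratio over the kinetic read; more negative B-score means stronger inhibition of depolarization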
TRPC4 spec 2 – second selectivity test of TRPC6 inhibitors: effect on mouse TRPC4 | actives 42% (n = 920) | HEK293 TRPC4/MOR, membrane potential dye fluorescence; channel activated by saturating DAMGO dose | shares compounds with TRPC6 inhibitor | inhibition, % at 10 µM;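 active = compounds whose fluorescence signal differed from control wells by over 3 SD, either direction, in both duplicate plates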
TRPC4 spec – tests whether TRPC6 inhibitors also affect mouse TRPC4; actives 61% (n = 920); HEK293 TRPC4/mu-opioid, membrane potential fluorescence; shares compounds with TRPC6 inhibitor; AID 2777; activity change, negative = inhibition, % at 10 µM;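 active = rise or fall in signal beyond 3 SD of buffer-only wells in both replicate plates, either sign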;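 also: integrated kinetic ratio of fluorescence range over baseline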
HEK293 MPD ctr 2-1 – parental HEK293 nonspecific activity of TRPC6 inhibitors, second screen | shares compounds with TRPC6 inhibitor | parental HEK293 membrane potential dye fluorescence; maximal acetylcholine challenge after compound addition | signal change vs control, % at 10 µM | actives 31% (n = 920);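 active = membrane potential signal moving either way by over 3 SD of the maximum-effect control, in both duplicate plates, meaning non-specific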
HEK293 MPD ctr-1 – parental HEK293 nonspecific activity of TRPC6 inhibitors; shares compounds with TRPC6 inhibitor; parental HEK293 membrane potential dye fluorescence; membrane potential signal change, % at 10 µM; actives 60% (n = 920);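 active = membrane potential signal shifting up or down by more than 3 SD of buffer-only wells, on both duplicate plates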
HEK293 MPD ctr-2 – checks TRPC6 modulator effects in parental HEK293 cells; membrane potential dye fluorescence; shares compounds with TRPC6 inhibitor; actives 51% (n = 2,400); membrane potential signal change, % at 10 µM;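 active = membrane potential signal moves up or down beyond 5 SD from buffer-only wells, on both duplicate plates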
HEK293 MPD ctr 2-2 – parental HEK293 nonspecific activity of TRPC6 modulators, second screen; shares compounds with TRPC6 inhibitor; membrane potential dye fluorescence; after compound, maximal acetylcholine stimulation; inhibition, % at 10 µM; actives 14% (n = 2,400); AID 488926;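 active = membrane potential signal drops by more than 5 SD from the mean control signal, in both duplicate plates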;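 also: plate controls were acetylcholine ECmax control wells for no effect and buffer only wells for full effect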
TRPC4/MOR mod – mouse TRPC4 off-target activity of TRPC6 modulators | shares compounds with TRPC6 inhibitor | actives 69% (n = 2,400) | percent change from control (negative = decrease, positive = increase), % at 10 µM | AID 488927 | HEK293 TRPC4/mu-opioid, membrane potential fluorescence;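 active = membrane potential signal moved up or down beyond 5 SD of buffer control wells, in both duplicate plates, actives on both sides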;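 also: plate controls were assay buffer wells for no effect and DAMGO maximal-effect wells for full effect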
TRPC4/MOR inh 2 – second selectivity test of TRPC6 modulators against mouse TRPC4; HEK293 TRPC4/mu-opioid, membrane potential dye fluorescence; stimulated with maximal-effect DAMGO; shares compounds with TRPC6 inhibitor; inhibition, % at 10 µM; actives 55% (n = 2,400);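 active = drop in membrane potential signal beyond 5 SD of the control wells in both duplicate plates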;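 also: TRPC4 counter screen for TRPC6 hits run under conditions tuned for TRPC6 not TRPC4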
TRPC6 inh conf – mouse TRPC6 inhibitor confirmation | shares compounds with TRPC6 inhibitor | HEK293-TRPC6, membrane potential dye, ACh-evoked depolarization | inhibition, % at 10 µM | actives 43% (n = 3,300) | AID 488960;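 active = fluorescence ratio falls more than 5 SD below the full-stimulation control mean, in both duplicate runs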;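 also: integrated fluorescence ratio of peak minus minimum over baseline after agonist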
TRPC6 act confirm – mouse TRPC6 activator confirmation; shares compounds with TRPC6 inhibitor; HEK293-TRPC6 membrane potential dye fluorescence, FDSS; activation, % at 10 µM; actives 11% (n = 2,800); AID 488961;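 active = ratio signal rise beyond 5 SD above unstimulated control wells' mean, seen in both duplicate runs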;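 also: plate controls were buffer EC0 wells for no effect and acetylcholine ECmax response for full effect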
Active calls of the source: *; i = inactive; . = no result given.

SMILES | TRPC4 inh | TRPC6 act | TRPC4 PAM | TRPC4 act | TRPC6 inhibitor | HEK293 MPD ctr-2 | HEK293 MPD ctr 2-2 | TRPC4/MOR mod | TRPC4/MOR inh 2 | TRPC6 inh conf | TRPC6 act confirm | others
COc1ccc(CCNCc2c(OC)ccc3ccccc23)cc1OC | i | i | i | i | i | . | . | . | . | . | .
Cc1ccc(N(CCC#N)C(=O)COC(=O)C2CCN(c3ccc(C(F)(F)F)cn3)CC2)cc1 | i | i | i | i | i | . | . | . | . | . | .
CCc1ccc(-c2nc(CN3CCC(C(=O)NCCN(CC)c4ccccc4)CC3)c(C)o2)cc1 | i | i | i | i | -5.6* | i | i | i | 62%* | i | i
CCCOc1ccc(C(=O)NCC(c2cccs2)N(C)C)cc1OC (stereo unspecified) | i | i | i | i | i | . | . | . | . | . | .
COc1ccc(/C=C(/NC(=O)/C=C/c2ccccc2)C(=O)N2CCOCC2)cc1 | i | i | i | i | -5.8* | i | i | i | i | 42%* | i
CC(C)NC(=S)N1CCN(c2ncccn2)CC1 | i | i | i | i | -5.4* | i | i | 17%* | i | i | i
Cc1cccc(OCC(O)Cn2c(N3CCCCC3)nc3c2c(=O)n(C)c(=O)n3C)c1 (stereo unspecified) | i | i | i | i | -6.1* | i | i | 8.0%* | i | 80%* | .
Cc1ccc(/C(C#N)=C\c2ccc(N3CCOCC3)o2)cc1 | i | 27* | i | i | i | 420%* | i | 98%* | i | i | 115%*
Cc1ccc(C(=O)N2CCN=C2SCc2ccc([N+](=O)[O-])cc2)cc1C | i | i | i | i | i | . | . | . | . | . | .
Cc1cc(N2CCN(C)CC2)n2nc(-c3ccc(Cl)cc3)nc2n1 | i | i | i | i | -6.9* | -310%* | 96%* | -28%* | 53%* | 66%* | i
N#C/C(=C\c1ccccc1[N+](=O)[O-])C(=O)Nc1ccc(S(N)(=O)=O)cc1 | i | i | i | i | i | . | . | . | . | . | .
O=C(c1ccc(Cl)c(S(=O)(=O)N2CCOCC2)c1)N(c1ccccn1)C1CCCCC1 | i | i | i | i | -6* | 170%* | i | 30%* | i | i | .
Cc1nnc(-c2ccc(Cl)cc2)nc1NCCN(C)C | i | i | i | i | -5* | i | i | i | i | i | i
COCCC(=O)N1CCCC(CCC(=O)NCc2ccc(F)c(F)c2)C1 (stereo unspecified) | i | i | i | i | i | . | . | . | . | . | .
Cc1nc(C)c(-c2csc(Nc3ncccc3C)n2)s1 | i | i | i | i | i | . | . | . | . | . | .
Cn1c(=O)c2c(nc(N3CCCCCC3)n2CC(O)COc2ccccc2)n(C)c1=O (stereo unspecified) | i | i | i | i | i | . | . | . | . | . | .
Cc1cccc(-n2c(C)cc(C)c(C#N)c2=O)c1 | i | i | i | i | i | . | . | . | . | . | .
COc1cc(C(C(=O)NC(C)(C)C)N(Cc2ccccc2)C(=O)c2cnccn2)cc(OC)c1OC (stereo unspecified) | i | i | i | i | i | . | . | . | . | . | .
CC(C)(C)c1ccc(C(=O)OCCN2CCCCC2)cc1 | i | 13* | i | i | i | 128%* | i | 26%* | 56%* | i | 66%*
CN(C)CCn1c(C(=O)Nc2ccccc2)cc2ccccc21 | i | i | i | i | -7.8* | . | . | . | . | i | i | TRPC4 spec 2=48%*;TRPC4 spec=-17%*;HEK293 MPD ctr 2-1=i;HEK293 MPD ctr-1=-235%*
CCOC(=O)c1c(NC(=O)COC(=O)CCOc2ccc(OCC)cc2)sc(C(=O)N(C)C)c1C | i | 13* | 61* | i | i | 279%* | i | 165%* | 72%* | i | 124%*
CCCCCCn1c2c(c(=N)c3c1CCC3)CCC2 | i | i | i | i | -8.5* | . | . | . | . | 78%* | i | TRPC4 spec 2=69%*;TRPC4 spec=-25%*;HEK293 MPD ctr 2-1=-12%*;HEK293 MPD ctr-1=-452%*
Cc1cc(O)cc(O)c1C(=O)Cc1ccccc1 | i | i | i | i | i | . | . | . | . | . | .
CC(Nc1nc(-c2ccccc2)nc2ccccc12)c1ccccc1 (stereo unspecified) | i | i | i | i | -7.3* | . | . | . | . | i | i | TRPC4 spec 2=i;TRPC4 spec=-9.5%*;HEK293 MPD ctr 2-1=i;HEK293 MPD ctr-1=i
Cc1ccc(Cl)cc1N1CCN(C(=O)c2ccc(NS(=O)(=O)c3c(C)noc3C)cc2)CC1 | i | i | i | i | -6.2* | i | i | i | i | 70%* | .
O=C(/C=C/c1ccc(Cl)cc1Cl)N(Cc1ccccc1)C1CCS(=O)(=O)C1 (stereo unspecified) | i | i | i | i | i | . | . | . | . | . | .
OC(CNCc1ccc(Cl)cc1)COc1ccccc1 (stereo unspecified) | i | i | i | i | i | . | . | . | . | . | .
CC(C)(C)OC(=O)NC1CC2CCCC(C1)N2Cc1ccccc1 (stereo unspecified) | i | i | i | i | -5.6* | i | 88%* | 14%* | 29%* | 74%* | .
Cc1ccc(CNC(=O)C2CCCN2S(=O)(=O)c2ccc(Cl)cc2)cc1 (stereo unspecified) | i | i | i | i | -5.4* | i | i | i | i | i | i
CC(C)(C)n1nnnc1C(c1ccccc1)N1CCc2ccccc2C1 (stereo unspecified) | i | i | i | i | -7.6* | . | . | . | . | i | i | TRPC4 spec 2=i;TRPC4 spec=12%*;HEK293 MPD ctr 2-1=i;HEK293 MPD ctr-1=6.8%*

Bioassay records as filed in PubChem.
